This is an account of results in PMC5884419 (European journal of pharmaceutical sciences : official …, 2018).

In data set [1] the test system is human ABCB1. The note with it: ref Weidner et al., 2015; cited from earlier work.
For data set [2] the following is noted: mice, 1 h after i.v. 10 mg/kg; ref Zhang et al., 2011; cited from earlier work.
Data set [3] can be described thus: tolerability of co-injected pharmacologic dose of unlabeled Ko143. The data set is classed as in vivo. The note with it: wild-type mice, 10 mg/kg i.v. co-injected with radiotracer.
Data set [4] can be described thus: plasma concentration after i.v. administration. The data set is classed as in vivo, mice. The note with it: mouse, iv, 10 mg/kg.
The conditions of data set [5]: rat plasma; ref Liu et al., 2014; cited from earlier work.
The target in data set [6] is T1, Abcb1a/b (Mus musculus, UniProt P21447). Particulars: Abcb1a/b^(-/-) and Abcb1a/b^(-/-)Abcg2^(-/-) mice; ref Liu et al., 2012; cited from earlier work.
The nature of data set [7]: radio-TLC analysis of radiolabeled metabolites in tissues and fluids. The note with it: 20 min after i.v. injection. The data set is classed as in vivo, mice. A digest of the protocol:
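Female FVB wild-type and Abcb1a/b(-/-)Abcg2(-/-) mice, 7–8 weeks old, under isoflurane, given radiotracer i.v. (28.4 ± 4.1 MBq, 0.1 mL). At 20 min, blood was drawn from the retro-orbital sinus and the animals were killed. Plasma, liver, kidneys, brain, bile and urine were collected. Tissues were homogenised, proteins precipitated with acetonitrile, then spun at 12,000 g, 5 min, 4°C. Percent unchanged radiotracer was determined by radio-TLC.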

Data set [8] addresses T2, Abcg2 (Mus musculus, UniProt Q7TMS5).
T2 sequence (Q7TMS5 1-657): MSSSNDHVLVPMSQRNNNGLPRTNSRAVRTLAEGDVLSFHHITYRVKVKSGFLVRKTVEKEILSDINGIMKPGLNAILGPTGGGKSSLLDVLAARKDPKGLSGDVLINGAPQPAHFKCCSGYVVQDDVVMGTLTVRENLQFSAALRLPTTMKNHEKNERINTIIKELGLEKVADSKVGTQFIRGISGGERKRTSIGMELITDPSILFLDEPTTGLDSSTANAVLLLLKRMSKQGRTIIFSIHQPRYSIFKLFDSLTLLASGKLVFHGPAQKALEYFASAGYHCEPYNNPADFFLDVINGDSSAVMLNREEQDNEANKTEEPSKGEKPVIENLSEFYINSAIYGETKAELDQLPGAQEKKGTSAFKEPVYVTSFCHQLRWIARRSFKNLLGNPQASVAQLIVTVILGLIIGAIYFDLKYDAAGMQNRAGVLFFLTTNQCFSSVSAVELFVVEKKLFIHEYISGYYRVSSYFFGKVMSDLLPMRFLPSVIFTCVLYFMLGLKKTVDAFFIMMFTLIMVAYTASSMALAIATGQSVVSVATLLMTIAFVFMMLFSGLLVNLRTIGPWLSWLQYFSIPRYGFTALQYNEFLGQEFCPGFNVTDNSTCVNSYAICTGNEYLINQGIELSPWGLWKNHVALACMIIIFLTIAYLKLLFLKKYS
The data set is classed as in vivo. The note with it: Abcg2^(-/-) and Abcb1a/b^(-/-)Abcg2^(-/-) mice, microdose. An outline of the steps:
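Female FVB Abcg2(-/-), Abcb1a/b(-/-)Abcg2(-/-) and wild-type mice, 7–8 weeks old, under isoflurane, had 60-min dynamic PET started with a tail-vein i.v. microdose of radiotracer (26.6 ± 10.5 MBq, 0.1 mL). The kidney-to-urine rate constant kurine was derived from 4.5–45 min data, given as mean ± S.D. Knockouts were compared with wild-type by one-way ANOVA with Tukey's test.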

The format of data set [9] is in vivo, mice. A digest of the protocol:
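Female FVB wild-type mice under isoflurane had 60-min dynamic PET after tail-vein injection of radiotracer mixed with test compound (10 mg/kg) or its vehicle (4 mL/kg), versus radiotracer alone. Liver and kidney kuptake came from an integration plot over 0.3–3.5 min. kurine and kbile came from 4.5–45 min data, with biliary activity taken as gallbladder + duodenum + intestine. Extraction ratio = kuptake divided by assumed blood flow (liver 1.0, kidney 4.1 mL/min/g).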

In data set [10] the target is T1, Abcb1a/b. The data set is classed as in vivo. The note with it: wild-type and Abcg2^(-/-) mice, microdose.
In data set [11] the test system is ABCB1. The note with it: ref Hugger et al., 2002, cited from earlier work.
[12] abbreviates: wild-type mice, microdose i.v., integration plot 0.3-3.5 min.

Like-named read-outs stand apart in the source and are kept apart here. Marks after values point to notes of the source that are not given here.

T1 sequence (P21447 whole entry): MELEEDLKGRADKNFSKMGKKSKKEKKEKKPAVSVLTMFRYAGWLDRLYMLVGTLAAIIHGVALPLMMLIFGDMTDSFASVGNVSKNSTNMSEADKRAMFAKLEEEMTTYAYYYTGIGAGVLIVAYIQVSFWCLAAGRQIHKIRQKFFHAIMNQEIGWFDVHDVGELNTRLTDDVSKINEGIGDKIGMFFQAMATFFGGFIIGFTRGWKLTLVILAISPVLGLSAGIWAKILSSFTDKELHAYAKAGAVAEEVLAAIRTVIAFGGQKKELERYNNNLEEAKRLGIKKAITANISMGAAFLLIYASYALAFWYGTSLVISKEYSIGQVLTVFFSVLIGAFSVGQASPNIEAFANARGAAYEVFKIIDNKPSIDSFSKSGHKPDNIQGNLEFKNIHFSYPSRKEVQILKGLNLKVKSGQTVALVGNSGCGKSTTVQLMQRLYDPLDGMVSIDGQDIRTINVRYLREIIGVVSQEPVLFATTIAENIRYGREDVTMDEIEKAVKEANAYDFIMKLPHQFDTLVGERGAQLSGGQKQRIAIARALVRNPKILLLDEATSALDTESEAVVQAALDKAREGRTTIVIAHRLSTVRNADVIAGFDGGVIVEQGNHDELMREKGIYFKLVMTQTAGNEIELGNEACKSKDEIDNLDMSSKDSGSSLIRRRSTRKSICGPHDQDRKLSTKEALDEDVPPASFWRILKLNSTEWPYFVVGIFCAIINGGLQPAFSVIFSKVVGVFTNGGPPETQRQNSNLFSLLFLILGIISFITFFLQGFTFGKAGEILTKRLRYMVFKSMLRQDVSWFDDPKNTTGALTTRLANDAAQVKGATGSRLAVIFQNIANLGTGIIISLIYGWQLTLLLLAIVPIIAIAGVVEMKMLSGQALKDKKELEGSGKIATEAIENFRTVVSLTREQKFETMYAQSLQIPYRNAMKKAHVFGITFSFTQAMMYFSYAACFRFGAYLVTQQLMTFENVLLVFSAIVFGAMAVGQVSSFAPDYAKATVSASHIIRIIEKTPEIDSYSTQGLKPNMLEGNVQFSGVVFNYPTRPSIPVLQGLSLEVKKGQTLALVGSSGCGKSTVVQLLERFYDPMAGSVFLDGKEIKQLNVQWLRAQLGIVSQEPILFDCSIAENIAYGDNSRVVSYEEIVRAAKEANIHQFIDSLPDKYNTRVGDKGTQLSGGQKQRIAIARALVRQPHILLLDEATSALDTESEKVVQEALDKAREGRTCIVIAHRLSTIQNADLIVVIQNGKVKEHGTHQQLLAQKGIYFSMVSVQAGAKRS

Take `COc1ccc2c3c([nH]c2c1)[C@H](CC(C)C)N1C(=O)[C@H](CCC(=O)OC(C)(C)C)NC(=O)[C@@H]1C3` [Ko143, (3S,6S,12aS)-1,2,3,4,6,7,12,12a-octahydro-9-methoxy-6-(2-methylpropyl)-1,4-dioxopyrazino[1’,2’:1,6]pyrido[3,4-b]indole-3-propanoic acid 1,1-dimethylethyl ester]: in [1], the “effect on human ABCB1 ATPase activity” value is listed as “stimulated”. In data set [2], the plasma concentration is 0.42 µM. The tolerability result in data set [3] is recorded as “well tolerated”. Besides, in data set [4], the concentration at 1 h was 0.012 µM. In addition, in [5], the “unbound fraction in plasma” value is 0.0293. Further, the “brain concentrations, fold higher than in Abcg2^(-/-) mice” value in data set [6] was “about 3 fold”.
Take `CC(C)C[C@H]1c2[nH]c3cc(O[11CH3])ccc3c2C[C@H]2C(=O)N[C@@H](CCC(=O)OC(C)(C)C)C(=O)N21` [[^11C]Ko143]: in data set [7] (Abcb1a/b^(-/-)Abcg2^(-/-) mice), the “Percentage of unchanged radiotracer, Bile” value is reported as 1.5 ± 1.0%; the “Percentage of unchanged radiotracer, Brain” value is reported as 73.2 ± 2.4 ^a %; the “Percentage of unchanged radiotracer, Kidney” value was 21.6 ± 2.0%; the “Percentage of unchanged radiotracer, Liver” value was 16.0 ± 1.8%. The “Percentage of unchanged radiotracer, Plasma” value in data set [7] (Abcb1a/b^(-/-)Abcg2^(-/-) mice) worked out at 34.7 ± 0.4%. Moreover, in data set [7] (wild-type mice), the “Percentage of unchanged radiotracer, Bile” value was 15.2 ± 21.0%; the “Percentage of unchanged radiotracer, Brain” value came out at 51.5 ± 13.9%; the “Percentage of unchanged radiotracer, Kidney” value came out at 35.6 ± 9.6%; the “Percentage of unchanged radiotracer, Liver” value worked out at 17.4 ± 2.7%. Besides, in data set [7] (wild-type mice), the “Percentage of unchanged radiotracer, Plasma” value was found to be 36.0 ± 1.5%. The “kurine compared with wild-type mice” value in data set [8] is “significantly lower”. Further, the “kbile, fold lower than with [^11C]Ko143 alone” value in data set [9] (wild-type mice co-injected with Ko143 vehicle) came out at 2.4 fold. Besides, in data set [9] (wild-type mice co-injected with unlabeled Ko143 (10 mg/kg)), the “kbile, fold lower than with [^11C]Ko143 alone” value is listed as 1.9 fold. For the same molecule, the kurine entry in data set [9] (wild-type mice co-injected with unlabeled Ko143 (10 mg/kg) or Ko143 vehicle) was “almost decreased to zero”. Moreover, in [9] (setting [12]), the “mean kuptake, kidney” value amounted to 0.262 mL/min/g tissue and the “mean kuptake, liver” value is 0.689 mL/min/g tissue. The “brain concentration-time curves, fold lower than in Abcb1a/b^(-/-) and Abcb1a/b^(-/-)Abcg2^(-/-) mice” value in [10] was “approximately 2 fold”.
On to polyethylene glycol 300 [PEG300], for which the “inhibition of ABCB1 activity” value in [11] (20% v/v, Caco-2 and MDR1-MDCK cell monolayers) is given as “almost complete in vitro inhibition”.
In the case of polysorbate 80, in data set [11] (0.05% w/v, Caco-2 cells), the “inhibition of ABCB1 activity” value is given as “only partially inhibited”.
